# Assay results from different studies.
# Protocols differ between the studies behind these lines.
# PIK3CA H1047Y: Phosphatidylinositol 4,5-bisphosphate 3-kinase catalytic subunit alpha isoform (PIK3CA, Homo sapiens, UniProt P42336, H1047Y)
# PIK3CA E542K: Phosphatidylinositol 4,5-bisphosphate 3-kinase catalytic subunit alpha isoform (PIK3CA, Homo sapiens, UniProt P42336, E542K)
# PIK3CA Q546K: Phosphatidylinositol 4,5-bisphosphate 3-kinase catalytic subunit alpha isoform (PIK3CA, Homo sapiens, UniProt P42336, Q546K)
# PIK3CA H1047L: Phosphatidylinositol 4,5-bisphosphate 3-kinase catalytic subunit alpha isoform (PIK3CA, Homo sapiens, UniProt P42336, H1047L)
# PIK3CA C420R: Phosphatidylinositol 4,5-bisphosphate 3-kinase catalytic subunit alpha isoform (PIK3CA, Homo sapiens, UniProt P42336, C420R)
# PIK3CA: Phosphatidylinositol 4,5-bisphosphate 3-kinase catalytic subunit alpha isoform (PIK3CA, Homo sapiens, UniProt P42336)
SMILES,target,observed,technique,concentration,remaining binding [%]
O=C(NCc1ncc(C(F)(F)F)cc1Cl)c1ccc2c(c1)C1(CCS(=O)(=O)CC1)[C@@H](C1CC1)N2S(=O)(=O)c1ccc(F)cc1,PIK3CA H1047Y,cell-free assay,competition with immobilised ligand,1 µM,85
O=C(c1ccc(Nc2ncc(Cl)c(-c3ccc(Cl)s3)n2)cc1)N1CCC(N2CCCC2)CC1,PIK3CA E542K,binding,competition with immobilised ligand,1 µM,100
N#Cc1ccc(Nc2ccc3[nH]c(=O)[nH]c3c2)c(Cl)c1,PIK3CA Q546K,cell-free assay,competition with immobilised ligand,1 µM,93
CN(c1nccc(-c2cnn3ncccc23)n1)C1CC1,PIK3CA H1047L,binding,,1 µM,100
O=C(NCCCN1CCOCC1)c1ccc(Nc2ncc(Cl)c(-c3ccc(Cl)s3)n2)cc1,"Phosphatidylinositol 4,5-bisphosphate 3-kinase catalytic subunit alpha isoform (PIK3CA, Homo sapiens, UniProt P42336, M1043I)",binding,competition with immobilised ligand,1 µM,100
CN(CCCC(F)(F)F)c1nccc(-c2cnn3ncccc23)n1,PIK3CA C420R,binding,,1 µM,100
O=C1CCc2cc(Nc3cc(OC4CCOCC4)c([N+](=O)[O-])cc3Cl)ccc2N1,PIK3CA,cell-free assay,competition with immobilised ligand,1 µM,79
c1cncc(-c2cccc(Nc3nccc(NC4CCCCC4)n3)c2)c1,PIK3CA H1047Y,binding,competition with immobilised ligand,10 µM,89
Nc1ncc2c(n1)-c1c([nH]c3ccc(C#CC4CC4)cc13)CCCC2,"Phosphatidylinositol 4,5-bisphosphate 3-kinase catalytic subunit alpha isoform (PIK3CA, Homo sapiens, UniProt P42336, I800L)",binding,competition with immobilised ligand,1 µM,81
COc1cnc(Nc2cccc(S(N)(=O)=O)c2)nc1N1CCN(c2ccccc2)C(=O)C1,PIK3CA H1047L,binding,competition with immobilised ligand,1 µM,90
C[C@@H](c1ccc(-n2cnc3c(N)ncnc32)cc1)N1CCc2nn(C)c(Cc3ccccc3)c2C1=O,PIK3CA H1047Y,binding,competition with immobilised ligand,0.1 µM,78
CS(=O)(=O)NCC[C@H](NC(=O)c1cncc2c1cnn2-c1ccc(F)cc1)c1ccnc(S(C)(=O)=O)c1,PIK3CA,cell-free assay,competition with immobilised ligand,1 µM,83
F[C@@H]1CCN(c2nccc(-c3cnn4ncccc34)n2)C1,PIK3CA E542K,binding,,1 µM,54
CN1CCN(c2ccc(Nc3nccc(-c4cccc([N+](=O)[O-])c4)n3)cc2C(F)(F)F)CC1,PIK3CA H1047Y,binding,,10 µM,27
CCc1ccccc1C(=O)Nc1n[nH]c2c(C)c(F)c(C3C(C#N)=C(C)N(C)C(C)=C3C#N)cc12,PIK3CA H1047L,cell-free assay,competition with immobilised ligand,1 µM,100
Cc1cnn2ncc(-c3ccnc(N(C)C)n3)c2c1,PIK3CA E542K,binding,,1 µM,79
O=C(c1ccc(Nc2ncc(Cl)c(-c3cc4ccccc4s3)n2)cc1)N1CCC(N2CCCC2)CC1,PIK3CA Q546K,binding,competition with immobilised ligand,1 µM,90
O=C(NS(=O)(=O)c1ccc(NCC2CCOCC2)c([N+](=O)[O-])c1)c1ccc(N2CCN(Cc3ccc(C(F)(F)F)cc3-c3ccc(Cl)cc3)CC2)cc1Oc1cnc2[nH]ccc2c1,PIK3CA H1047Y,cell-free assay,competition with immobilised ligand,1 µM,67
N[C@@H]1CCN(c2nccc(-c3cnn4ncccc34)n2)C1,"Phosphatidylinositol 4,5-bisphosphate 3-kinase catalytic subunit alpha isoform (PIK3CA, Homo sapiens, UniProt P42336, E545K)",binding,,1 µM,100
Cc1c(-c2ccccc2)oc2c(C(=O)OCCN3CCCCC3)cccc2c1=O,PIK3CA,cell-free assay,competition with immobilised ligand,10 µM,100
CC1CCCN1c1nccc(-c2cnn3ncccc23)n1 (stereo not drawn),PIK3CA C420R,binding,,1 µM,72
CC1=C(C#N)C(c2ccc3c(c2)c(NC(=O)c2ccccc2C)nn3C)C(C#N)=C(C)N1,PIK3CA Q546K,cell-free assay,competition with immobilised ligand,1 µM,87
COc1ccnn2ncc(-c3ccnc(N(C)C)n3)c12,PIK3CA H1047L,binding,,1 µM,76
O=C(NCC1CCOCC1)c1n[nH]cc1NC(=O)c1c(F)cccc1F,"Phosphatidylinositol 4,5-bisphosphate 3-kinase catalytic subunit alpha isoform (PIK3CA, Homo sapiens, UniProt P42336, E545A)",binding,competition with immobilised ligand,1 µM,100
